Results from ChEMBL document CHEMBL4052661, “Structure Based Design of N-(3-((1H-Pyrazolo[3,4-b]pyridin-5-yl)ethynyl)benzenesulfonamides as Selective Leucine-Zipper and Sterile-α Motif Kinase (ZAK) Inhibitors” (J Med Chem, 2017).

Key:
[1] = target: Mitogen-activated protein kinase kinase kinase 20 (Homo sapiens, UniProt Q9NYL2); assay: Inhibition of N-terminal GST-tagged recombinant human full-length ZAK expressed in baculovirus infected Sf9 insect cells using MBP as substrate after 30 mins by ADP-Glo assay
Sequence of Mitogen-activated protein kinase kinase kinase 20 (Q9NYL2 whole entry): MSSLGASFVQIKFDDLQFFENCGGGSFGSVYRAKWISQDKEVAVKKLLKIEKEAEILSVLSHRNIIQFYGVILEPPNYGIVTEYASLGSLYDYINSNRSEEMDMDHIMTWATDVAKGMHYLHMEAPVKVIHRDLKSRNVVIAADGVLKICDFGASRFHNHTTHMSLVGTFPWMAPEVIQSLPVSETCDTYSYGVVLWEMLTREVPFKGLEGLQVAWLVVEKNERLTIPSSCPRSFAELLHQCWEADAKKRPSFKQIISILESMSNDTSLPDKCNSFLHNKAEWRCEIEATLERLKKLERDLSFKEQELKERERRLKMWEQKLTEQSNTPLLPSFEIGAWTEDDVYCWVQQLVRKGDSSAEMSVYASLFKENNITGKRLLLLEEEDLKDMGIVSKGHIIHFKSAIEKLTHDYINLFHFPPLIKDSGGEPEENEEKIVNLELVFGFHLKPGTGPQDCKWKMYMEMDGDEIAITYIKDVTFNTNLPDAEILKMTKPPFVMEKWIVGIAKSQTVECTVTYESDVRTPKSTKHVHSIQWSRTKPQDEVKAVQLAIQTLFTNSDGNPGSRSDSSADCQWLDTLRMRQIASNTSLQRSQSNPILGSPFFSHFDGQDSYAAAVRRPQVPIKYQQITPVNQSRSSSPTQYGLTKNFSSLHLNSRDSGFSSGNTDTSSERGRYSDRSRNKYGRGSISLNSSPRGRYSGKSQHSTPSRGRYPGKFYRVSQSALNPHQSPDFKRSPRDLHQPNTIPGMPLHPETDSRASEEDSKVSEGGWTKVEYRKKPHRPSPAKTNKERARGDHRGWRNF
Procedure, shortened: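 ZAK activity by ADP-Glo luminescence with MBP as substrate, ATP and serially diluted compound. Reaction started by adding ATP and run 30 min at room temperature. ADP-Glo reagent was added to stop it (40 min), then detection reagent for 30 min before reading luminescence. Curves fitted; each experiment repeated at least 3 times.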

[2] = target: Serine/threonine-protein kinase B-raf (Homo sapiens, UniProt P15056); assay: Inhibition of wild type GST-tagged recombinant human full-length B-RAF expressed in baculovirus expression system using Ser/Thr3 as substrate after 1 hr by FRET-based Z'-Lyte assay
Sequence of Serine/threonine-protein kinase B-raf (Homo sapiens, UniProt P15056) (P15056 whole entry): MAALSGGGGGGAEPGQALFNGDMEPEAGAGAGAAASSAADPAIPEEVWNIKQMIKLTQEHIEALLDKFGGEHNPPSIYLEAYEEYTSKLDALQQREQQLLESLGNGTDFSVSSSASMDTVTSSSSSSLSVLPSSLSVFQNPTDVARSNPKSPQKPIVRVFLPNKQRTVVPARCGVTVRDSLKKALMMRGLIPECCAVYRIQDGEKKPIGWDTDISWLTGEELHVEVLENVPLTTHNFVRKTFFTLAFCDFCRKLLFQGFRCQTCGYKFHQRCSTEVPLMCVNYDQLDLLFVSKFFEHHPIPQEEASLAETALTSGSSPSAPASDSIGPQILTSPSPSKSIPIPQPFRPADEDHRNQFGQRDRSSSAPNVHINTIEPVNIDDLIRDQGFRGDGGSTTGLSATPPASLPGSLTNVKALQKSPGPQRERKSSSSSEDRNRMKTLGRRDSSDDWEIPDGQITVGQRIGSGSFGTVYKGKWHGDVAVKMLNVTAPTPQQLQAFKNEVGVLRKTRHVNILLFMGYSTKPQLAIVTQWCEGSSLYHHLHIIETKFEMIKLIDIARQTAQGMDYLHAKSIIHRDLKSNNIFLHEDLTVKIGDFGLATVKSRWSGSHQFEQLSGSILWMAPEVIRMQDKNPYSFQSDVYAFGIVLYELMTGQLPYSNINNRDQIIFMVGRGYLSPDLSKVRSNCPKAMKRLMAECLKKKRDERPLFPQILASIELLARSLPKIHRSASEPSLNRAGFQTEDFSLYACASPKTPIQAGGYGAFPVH
Procedure, shortened: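 Z'-Lyte FRET assay with Ser/Thr3 peptide in kinase buffer; the final reaction held 0.002 ng B-Raf for wild type. Incubated 1 h at room temperature, then 1 h development to cleave nonphosphorylated peptide, then stop reagent. Means of 3 independent experiments.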

[3] = target: Serine/threonine-protein kinase B-raf (Homo sapiens, UniProt P15056, V600E); assay: Inhibition of recombinant human B-RAF V600E mutant using Ser/Thr3 as substrate after 1 hr by FRET-based Z'-Lyte assay
Sequence of Serine/threonine-protein kinase B-raf (Homo sapiens, UniProt P15056, V600E) (P15056 2-766 V600E limits assumed): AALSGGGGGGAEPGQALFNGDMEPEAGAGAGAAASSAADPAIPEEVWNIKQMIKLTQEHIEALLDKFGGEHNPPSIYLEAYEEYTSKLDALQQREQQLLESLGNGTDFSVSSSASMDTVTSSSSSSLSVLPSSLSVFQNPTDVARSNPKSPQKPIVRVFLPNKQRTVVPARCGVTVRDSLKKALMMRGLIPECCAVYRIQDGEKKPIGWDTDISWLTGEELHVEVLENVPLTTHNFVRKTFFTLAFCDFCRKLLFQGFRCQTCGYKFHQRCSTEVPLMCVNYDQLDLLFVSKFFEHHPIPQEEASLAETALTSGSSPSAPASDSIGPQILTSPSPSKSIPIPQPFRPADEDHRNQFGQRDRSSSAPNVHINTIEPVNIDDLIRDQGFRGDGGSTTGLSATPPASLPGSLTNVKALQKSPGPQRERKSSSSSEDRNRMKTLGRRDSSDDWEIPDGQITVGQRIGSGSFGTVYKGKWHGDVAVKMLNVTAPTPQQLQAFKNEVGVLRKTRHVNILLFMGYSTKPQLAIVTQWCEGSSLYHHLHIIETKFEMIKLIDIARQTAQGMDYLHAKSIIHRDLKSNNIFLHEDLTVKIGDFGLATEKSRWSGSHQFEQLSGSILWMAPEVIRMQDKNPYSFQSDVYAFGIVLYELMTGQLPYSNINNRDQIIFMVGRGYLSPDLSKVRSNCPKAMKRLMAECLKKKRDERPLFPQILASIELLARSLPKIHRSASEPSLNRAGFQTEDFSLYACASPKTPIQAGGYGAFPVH

Structure (SMILES) | IC50 [1] [µM] | IC50 [2] [µM] | IC50 [3] [µM]
O=S(=O)(Nc1ccc(F)c(C#Cc2cnc3[nH]nc(OC4CCCC4)c3c2)c1F)c1cccc(Cl)c1 | 0.144 | > 10 | > 10
COc1n[nH]c2ncc(C#Cc3c(F)ccc(NS(=O)(=O)c4cccc(Br)c4)c3F)cc12 | 0.005 | > 1 | > 1
COc1n[nH]c2ncc(C#Cc3c(F)ccc(NS(=O)(=O)c4cccc(Cl)c4)c3F)cc12 | 0.0042 | > 6 | 0.902
O=S(=O)(Nc1ccc(F)c(C#Cc2cnc3[nH]ccc3c2)c1F)c1cccc(Cl)c1 | 0.0226 | > 10 | > 10
